According to ChEMBL document CHEMBL3763092, “Design and synthesis of pyrrolobenzodiazepine-gallic hybrid agents as p53-dependent and -independent apoptogenic signaling in melanoma cells” (Eur J Med Chem, 2016):
The source made the active and inactive calls. The calls are words filed in the database; no cut-off is given here.

Legend:
RPMI-7951 [1] = assay: Induction of apoptosis in human RPMI7951 cells expressing p53 mutant assessed as increased release of cathepsin D to cytosol at 0.5 uM by immunofluorescent staining analysis; type: functional, cell-based
In short: (§1)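 RPMI7951 cells on coverslips (1 × 10^4) were treated with 0.5 µM for 24 h. Immunofluorescence steps: fixation in 4% formaldehyde, permeabilization with 0.5% Triton X-100, blocking with 5% BSA. Primary antibodies: rabbit anti-cathepsin D and mouse anti-LAMP-1 at 1:500, cytochrome c and COX IV at 1:1000, 1 h at RT. Secondary antibodies for 30 min. DAPI counterstain.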

A-375 [2] = assay: Induction of reactive oxygen species generation in human A375 cells expressing p53 wild type assessed as increase in intracellular H2O2 level at 0.5 uM after 24 hrs by DCFH-DA staining based fluorescence analysis; type: functional, cell-based
In short: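 A375 cells were treated with 0.5 µM for 0, 12 and 24 h and stained with DCFH-DA to detect intracellular H2O2.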

A-375 [3] = assay: Induction of apoptosis in human A375 cells expressing p53 wild type assessed as increase in bax mRNA level by RT- qPCR analysis; type: functional, cell-based; details: TDE = time-dependent effect
In short: (§2)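 Quantitative real-time PCR on A375 cells over a time course, measuring p53, bax and bcl-xl mRNA normalized to GAPDH mRNA.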

A-375 [4] = assay: Cytotoxicity against human A375 cells expressing p53 wild type assessed as cell viability at 1 uM after 24 hrs by MTT assay; type: functional; details: A-375, 24 h, read-out: Activity
In short: (§3)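 Cells were exposed to compound at 1 µM for 24 h, then growth and viability were read by MTT assay. Media: A375 in DMEM; RPMI7951 and MCF-7 in MEM; A549 in RPMI1640; H1299 in DMEM-F12; all with 10% FCS and penicillin/streptomycin, at 37 °C and 5% CO2. Fibroblasts came from adult foreskin. DMSO stocks were 10 mM.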

A-375 [5] = assay: Effect on cell cycle distribution in human A375 cells expressing p53 wild type assessed as number of cells at S-phase at 0.5 uM after 24 hrs by FACS analysis (reference value: 13.8 %); type: functional
A-375 [6] = assay: Induction of apoptosis in human A375 cells expressing p53 wild type assessed as increase in cleaved caspase-3 levels at 0.5 uM after 24 hrs by western blot analysis; type: functional, cell-based
In short: (§4)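 A375 cells were exposed to 0.5 µM for 24 h, and lysates were immunoblotted with specific antibodies (p53, Cdc25c, p-Chk1, Bcl-xL, PARP, caspase-3). GAPDH served as loading control. Three independent experiments.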

A-375 [7] = assay: Increase in Chk1 phosphorylation in human A375 cells expressing p53 wild type at 0.5 uM after 24 hrs by western blot analysis; type: functional, cell-based; in short: as §4
A-375 [8] = assay: Induction of apoptosis in human A375 cells expressing p53 wild type assessed as increase in p53 levels at 0.5 uM after 24 hrs by western blot analysis; type: functional, cell-based; in short: as §4
RPMI-7951 [9] = assay: Induction of apoptosis in human RPMI7951 cells expressing p53 mutant assessed as decrease in lysosomal H+ concentration at 0.5 uM after 24 and 48 hrs by flow cytometric analysis; type: functional, cell-based
In short: (§5)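 Cells were loaded with LysoTracker Green (75 nM) for 15 min at 37 °C before treatment with 0.5 µM for the indicated times. After washing, mean fluorescence was quantified by flow cytometry. For p53 knockdown, A375 cells (6 × 10^4/well, antibiotic-free DMEM) were transfected with 30 nM tp53 siRNA or non-target siRNA using Lipofectamine RNAiMAX and harvested at 24 h.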

RPMI-7951 [10] = assay: Cytotoxicity against human RPMI7951 expressing p53 mutant cells assessed as colony formation at 0.5 uM after 10 days by SRB assay; type: functional, cell-based
In short: (§6)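 Cells were seeded at 100 per well and treated from the second day. Medium containing 0.5 µM agent was renewed every 3 days. After 10 days of treatment, colonies were stained with SRB and photographed. Three independent experiments.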

RPMI-7951 [11] = assay: Induction of apoptosis in human RPMI7951 cells expressing p53 mutant assessed as increased release of cytochrome c to cytosol at 0.5 uM by immunofluorescent staining analysis; type: functional, cell-based; in short: as §1
[12] = Cytotoxicity against human fibroblast cells expressing p53 wild type assessed as cell viability at 1 uM after 24 hrs by MTT assay; type: cell-based; details: read-out: Activity; in short: as §3
A-375 [13] = assay: Induction of apoptosis in human A375 cells expressing p53 wild type assessed as increase in p53 mRNA level by RT- qPCR analysis; type: functional, cell-based; details: TDE = time-dependent effect; in short: as §2
A-375 [14] = assay: Effect on cell cycle distribution in human A375 cells expressing p53 wild type assessed as number of cells at G0/G1 phase at 0.5 uM after 24 hrs by FACS analysis Rvb = 74.1 %); type: functional
MCF7 = assay: Cytotoxicity against human MCF7 cells expressing p53 wild type assessed as cell viability at 1 uM after 24 hrs by MTT assay; type: functional; details: MCF7, 24 h, read-out: Activity; in short: as §3
A-375 [15] = assay: Induction of apoptosis in human A375 cells expressing p53 wild type assessed as increase in cleaved PARP levels at 0.5 uM after 24 hrs by western blot analysis; type: functional, cell-based; in short: as §4
A-375 [16] = assay: Decrease in Cdc25c level in human A375 cells expressing p53 wild type at 0.5 uM after 24 hrs by western blot analysis; type: functional, cell-based; in short: as §4
A549 = assay: Cytotoxicity against human A549 cells assessed as cell viability at 1 uM after 24 hrs by MTT assay; type: functional; details: A549, 24 h, read-out: Activity; in short: as §3
A-375 [17] = assay: Induction of apoptosis in human A375 cells transfected with siRNA p53 assessed as decrease in lysosomal H+ concentration at 0.5 uM after 24 and 48 hrs by flow cytometric analysis; type: functional, cell-based; in short: as §5
A-375 [18] = assay: Effect on cell cycle distribution in human A375 cells expressing p53 wild type assessed as number of cells at G2/M phase at 0.5 uM after 24 hrs by FACS analysis (reference value: 12.1 %); type: functional
RPMI-7951 [19] = assay: Induction of apoptosis in human RPMI7951 cells expressing p53 mutant assessed as PARP cleavage at 0.5 uM after 24 hrs by western blot analysis; type: functional, cell-based
A-375 [20] = assay: Induction of apoptosis in human A375 cells expressing p53 wild type assessed as decrease in bcl-xl mRNA level by RT- qPCR analysis; type: functional, cell-based; details: TDE = time-dependent effect; in short: as §2
A-375 [21] = assay: Induction of apoptosis in human A375 cells expressing p53 wild type assessed as decrease in mitochondrial membrane potential at 0.5 uM after 12 hrs by DiOC6 dye based flow cytometry; type: functional, cell-based
In short: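 A375 cells were treated with 0.5 µM for 0, 12 and 24 h, labeled with DiOC6 and analyzed by flow cytometry. Three independent experiments.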

A-375 [22] = assay: Induction of apoptosis in human A375 cells expressing p53 wild type assessed as decrease in Bcl-xl levels at 0.5 uM after 24 hrs by western blot analysis; type: functional, cell-based; in short: as §4
A-375 [23] = assay: Induction of DNA damage in human A375 cells expressing p53 wild type assessed as increase in ATR/ATM activation at 0.5 uM after 24 hrs by immuohistochemistry analysis; type: functional, cell-based
In short: (§7)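 A375 cells on coverslips (1 × 10^4) were treated with 0.5 µM for 24 h. Cells were fixed in 4% formaldehyde for 5 min at 4 °C, permeabilized with 0.5% Triton X-100, and blocked with 5% BSA at 37 °C for 45 min. Primary antibodies were applied for 1 h at RT: mouse anti-p-ATR and anti-p-ATM 1:1000, anti-8-oxoguanine 1:250, COX IV and cytochrome c 1:1000. Secondary antibodies (rhodamine for 8-oxoguanine) followed for 30 min. DAPI counterstain.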

A-375 [24] = assay: Induction of apoptosis in human A375 cells expressing p53 wild type assessed as increase release of cytochrome c from mitochondria to cytosol at 0.5 uM after 24 hrs by immunofluorescence analysis; type: functional, cell-based; in short: as §7
A-375 [25] = assay: Induction of apoptosis in human A375 cells expressing p53 wild type assessed as lysosomal H+ concentration at 0.5 uM after 24 and 48 hrs by flow cytometric analysis; type: functional, cell-based; in short: as §5
[26] = Cytotoxicity against p53 knockout human H1299 cells assessed as cell viability at 1 uM after 24 hrs by MTT assay; type: functional; details: NCI-H1299, 24 h, read-out: Activity; in short: as §3
A-375 [27] = assay: Cytotoxicity against human A375 cells expressing p53 wild type assessed as colony formation at 0.5 uM after 10 days by SRB assay; type: functional, cell-based; in short: as §6
A-375 [28] = assay: Effect on cell cycle distribution in human A375 cells expressing p53 wild type assessed as number of cells at subG1 phase at 0.5 uM after 24 hrs by FACS analysis (reference value: 1 %); type: functional
A-375 [29] = assay: Induction of DNA lesion in human A375 cells expressing p53 wild type assessed as increase in 8-oxoguanine expression at 0.5 uM after 24 hrs by immunohistochemical analysis; type: functional, cell-based; in short: as §7
[30] = Cytotoxicity against human RPMI7951 cells expressing p53 mutant assessed as cell viability at 1 uM after 24 hrs by MTT assay; type: functional; details: RPMI-7951, 24 h, read-out: Activity; in short: as §3

COc1cc2c(cc1OCCCCCOc1cc(OC)c(OC)c(OC)c1)N=C[C@@H]1CCCN1C2=O
Activity (RPMI-7951 [1]): Active
Activity (A-375 [2]): Active
Activity (A-375 [3]): tde
viability at 1 µM (A-375 [4]): 37.7%
Activity (A-375 [5]): 37%
Activity (A-375 [6]): Active
Activity (A-375 [7]): Active
Activity (A-375 [8]): Active
Activity (RPMI-7951 [9]): Active
inhibition (RPMI-7951 [10]): Active
Activity (RPMI-7951 [11]): Active
viability at 24 h, 1 µM [12]: 111%
Activity (A-375 [13]): tde
Activity (A-375 [14]): 45.8%
viability at 1 µM (MCF7): 55%
Activity (A-375 [15]): Active
inhibition (A-375 [16]): Active
viability at 1 µM (A549): 78%
Activity (A-375 [17]): Active
Activity (A-375 [18]): 4.2%
Activity (RPMI-7951 [19]): Active
Activity (A-375 [20]): tde
Activity (A-375 [21]): Active
Activity (A-375 [22]): Active
Activity (A-375 [23]): Active
Activity (A-375 [24]): Active
Activity (A-375 [25]): inactive
viability at 1 µM [26]: 69.4%
inhibition (A-375 [27]): Active
Activity (A-375 [28]): 16%
Activity (A-375 [29]): Active
viability at 1 µM [30]: 64.6%

COc1cc2c(cc1OCCCCCCOc1cc(OC)c(OC)c(OC)c1)N=C[C@@H]1CCCN1C2=O
viability at 1 µM (A-375 [4]): 84.8%
Activity (A-375 [6]): Active
Activity (A-375 [8]): Active
viability at 24 h, 1 µM [12]: 93.4%
viability at 1 µM (MCF7): 79%
Activity (A-375 [15]): Active
viability at 1 µM (A549): 101%
Activity (A-375 [22]): Active
viability at 1 µM [26]: 90.2%
viability at 1 µM [30]: 55.9%

COc1cc2c(cc1OCCCNC(=O)c1cc(OC)c(OC)c(OC)c1)N=C[C@@H]1CCCN1C2=O
viability at 1 µM (A-375 [4]): 82.6%
viability at 24 h, 1 µM [12]: 101%
viability at 1 µM (MCF7): 94.6%
viability at 1 µM (A549): 96.1%
viability at 1 µM [26]: 96.4%
viability at 1 µM [30]: 97.7%

COc1cc2c(cc1OCCCOc1cc(OC)c(OC)c(OC)c1)N=C[C@@H]1CCCN1C2=O
viability at 1 µM (A-375 [4]): 69.7%
Activity (A-375 [6]): Active
Activity (A-375 [8]): Active
viability at 24 h, 1 µM [12]: 97.3%
viability at 1 µM (MCF7): 51.7%
Activity (A-375 [15]): Active
viability at 1 µM (A549): 88.7%
Activity (A-375 [22]): Active
viability at 1 µM [26]: 71.9%
viability at 1 µM [30]: 59.5%
